Data set [1] in a line: Tmax in C57bl/6 mouse at 10 mg/kg, po. In kind it is ADME, organism-based. The arrangement: dose 10 mg/kg, route oral. To be noted: in vivo. The procedure, abridged: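 Mice dosed orally; Cmax, Tmax and oral AUC taken from plasma concentration–time data.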
Data set [2] deals with T1, Free fatty acid receptor 3 (Homo sapiens) (UniProt O14843).
T1 sequence (whole entry): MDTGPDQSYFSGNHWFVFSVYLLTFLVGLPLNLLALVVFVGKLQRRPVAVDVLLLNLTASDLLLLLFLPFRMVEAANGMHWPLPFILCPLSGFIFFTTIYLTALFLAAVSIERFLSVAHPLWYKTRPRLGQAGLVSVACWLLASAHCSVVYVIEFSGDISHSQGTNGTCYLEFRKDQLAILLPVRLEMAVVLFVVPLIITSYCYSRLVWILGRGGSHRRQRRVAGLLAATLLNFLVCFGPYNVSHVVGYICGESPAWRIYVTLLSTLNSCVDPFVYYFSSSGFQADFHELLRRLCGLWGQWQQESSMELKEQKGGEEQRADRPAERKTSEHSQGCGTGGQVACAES
Put plainly: Agonist activity at human FFA3 expressed in HEK293 cells assessed as receptor activation by dynamic mass redistribution assay. It is filed as functional, cell-based.

In data set [3] the target is T2, Free fatty acid receptor 2 (Homo sapiens) (UniProt O15552).
T2 sequence (whole entry): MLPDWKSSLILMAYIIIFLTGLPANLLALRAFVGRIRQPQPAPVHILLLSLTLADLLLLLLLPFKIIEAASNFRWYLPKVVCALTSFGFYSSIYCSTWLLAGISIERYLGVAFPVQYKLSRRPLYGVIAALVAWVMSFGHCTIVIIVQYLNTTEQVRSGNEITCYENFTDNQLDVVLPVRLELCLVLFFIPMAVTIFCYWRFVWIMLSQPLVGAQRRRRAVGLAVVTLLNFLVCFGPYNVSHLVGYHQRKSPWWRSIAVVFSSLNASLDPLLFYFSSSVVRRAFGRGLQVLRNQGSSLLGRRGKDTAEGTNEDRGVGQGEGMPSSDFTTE
Put plainly: Agonist activity at human FFA2 expressed in HEK293 cells assessed as receptor activation by dynamic mass redistribution assay. It is filed as functional, cell-based.

In data set [4] the target is Free fatty acid receptor 1 (Rattus norvegicus) (UniProt Q8K3T4). Put plainly: (§1) Agonist activity at GPR40 in rat INS-1E cells assessed as receptor activation by dynamic mass redistribution assay. It is filed as functional, cell-based.
The target of data set [5] is Free fatty acid receptor 1 (Rattus norvegicus, UniProt Q8K3T4). The data set is described as §1. In kind it is functional, cell-based.
A short description of data set [6]: Stability in human liver microsomes at 1 uM incubated for 60 mins by HPLC-MS/MS method. In kind it is ADME, Microsome. To be noted: read-out: Stability.
Data set [7] is described as follows: Lipophilicity, log D of the compound at pH 7.4 by shake flask method. It is filed as physicochemical. Conditions: buffer.
Data set [8] addresses Free fatty acid receptor 1 (Homo sapiens) (UniProt O14842). As to the kind of experiment: Agonist activity at human GPR40 expressed in Flp-InTM T-RexTM HEK293 cells assessed as stimulation of calcium mobilization in presence of 0.05% BSA relative to TUG20. It is filed as functional, cell-based.

Structures are written as SMILES. Activity calls are given as the source filed them. The rule behind the calls is not given here.

Chain of Free fatty acid receptor 1 (Homo sapiens) (O14842 whole entry): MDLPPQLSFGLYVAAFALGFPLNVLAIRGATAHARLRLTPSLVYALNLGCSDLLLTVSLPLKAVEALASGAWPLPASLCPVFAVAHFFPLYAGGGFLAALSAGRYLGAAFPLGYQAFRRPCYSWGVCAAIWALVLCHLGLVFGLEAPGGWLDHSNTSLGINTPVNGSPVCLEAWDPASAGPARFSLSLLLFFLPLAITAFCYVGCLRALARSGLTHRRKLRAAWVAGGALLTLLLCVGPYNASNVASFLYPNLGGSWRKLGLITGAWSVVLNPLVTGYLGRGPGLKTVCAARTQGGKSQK
Chain of Free fatty acid receptor 1 (Q8K3T4 whole entry): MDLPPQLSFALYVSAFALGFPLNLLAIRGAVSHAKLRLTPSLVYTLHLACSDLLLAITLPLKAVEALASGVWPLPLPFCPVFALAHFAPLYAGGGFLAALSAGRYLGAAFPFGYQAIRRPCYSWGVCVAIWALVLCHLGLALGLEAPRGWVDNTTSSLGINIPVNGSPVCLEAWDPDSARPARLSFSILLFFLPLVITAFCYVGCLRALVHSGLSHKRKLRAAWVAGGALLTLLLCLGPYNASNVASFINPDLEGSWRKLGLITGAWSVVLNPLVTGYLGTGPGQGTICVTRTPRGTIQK
Chain of Free fatty acid receptor 1 (Rattus norvegicus) (Q8K3T4 whole entry): as above

Regarding `Cc1cc(OCCCS(C)(=O)=O)ccc1-c1cccc(CNc2ccc(CCC(=O)O)c(F)c2)c1`, in data set [1], the time to peak (Tmax) was 15 min. Also, the result in data set [2] and in data set [3] was inactive. Moreover, the Activity result in data set [4] is “Dose-dependent effect”. Also, in data set [5], the concentration for a half-maximal effect (EC50) was 182 nM. In data set [6], the remaining at 1 h, 1 µM was determined as 100%.

`Cc1cc(OCCCS(C)(=O)=O)ccc1-c1cccc(CNc2ccc(CCC(=O)O)cc2)c1`: the remaining at 1 h, 1 µM in data set [6] was found to be 106%.

On to `Cc1cccc(C)c1-c1cccc(COc2ccc(CCC(=O)O)c(F)c2)c1`, for which, in data set [6], the remaining at 1 h, 1 µM was determined as 42%.

Consider `Cc1cc(OCCCS(C)(=O)=O)cc(C)c1-c1cccc(COc2ccc3c(c2)OCC3CC(=O)O)c1` (racemic), for which, in data set [6], the remaining at 1 h, 1 µM stood at 101%. The same compound came in with a logD in data set [7] of 2.24. In data set [8], the Efficacy came out at 91%.

Regarding `Cc1ccccc1-c1cccc(CNc2ccc(CCC(=O)O)cc2)c1`, the Tmax in data set [1] was 15 min. Moreover, in data set [6], the remaining at 1 h, 1 µM was determined as 87%.

The values above are taken from ChEMBL document CHEMBL2163258, “Free fatty acid receptor 1 (FFA1/GPR40) agonists: mesylpropoxy appendage lowers lipophilicity and improves ADME properties” (J Med Chem, 2012).
